Several values for one entry are separate records, joined by “and”; a condition that tells them apart may be missing. Identical values can stand only once. Entries after “also recorded” stand apart in the source; their conditions may differ. Like-named read-outs stand apart in the source and are kept apart here. Marks after values point to notes of the source that are not given here.
Experiments:
[1] = PBS pH 7.4; cited from earlier work
[2] = Biodistribution in mice; format: in vivo; settings: BALB/c mice
Method in brief: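 Female BALB/c mice, 6 weeks old, received a 99mTc tricarbonyl isonitrile analogue (51–104 μCi) with the Re test compound (0.2 μmol; 10 μmol/kg) together through a tail vein catheter in 10% EtOH/saline. Animals were killed at 1, 2 and 4 h, and blood (cardiac puncture), organs, muscle, femur and urine were collected. For Re, tissues were digested in nitric acid for 20 h at 25 °C and measured by ICP-OES with a 20 ppm Tb internal standard. Results were expressed as %ID/g.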

[3] = Maximum tolerated dose; format: in vivo; settings: injections in mice
[4] = system: HeLa cells; settings: MTT assay; cited from earlier work
[5] = air-equilibrated PBS; cited from earlier work
[6] = system: A2780 ovarian cancer xenografts; assay: In vivo tumor growth inhibition, A2780 ovarian cancer xenografts; design: species or system NSG mice
Method in brief: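 NSG mice, about 7 weeks old, received A2780 tumour fragments from propagation mice implanted subcutaneously in the left flank. Groups of at least five were treated once tumours exceeded 100 mm3. Dosing was tail-vein injection twice weekly with vehicle (20% DMSO/PBS) or 5, 10 or 20 mg/kg test compound. Body weight and caliper tumour volume were tracked blinded over 27 days. Endpoints were a dimension >30 mm or burden […]; survival was compared with vehicle.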

[7] = system: HeLa cells; assay: Puromycin incorporation assay; format: cell-based; settings: 10 μM, 2 h, then puromycin
Method in brief: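 HeLa cells were exposed for 2 h to 10 μM test compound or DMSO vehicle. Puromycin (10 μM) was then added, and cells were harvested 10 min later. Lysis was in TBS/1% Triton X-100. Samples were run on SDS-PAGE and blotted to PVDF, with blocking in 5% milk/0.1% Tween-20. Anti-puromycin was applied overnight at 4 °C, then HRP secondary 1 h at room temperature. Detection was by ECL, normalised to β-actin.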

[8] = system: HeLa cells; assay: Intracellular luminescence by confocal fluorescence microscopy; format: cell-based; settings: 10 μM, 2 h
Method in brief: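 HeLa cells were kept in DMEM with 10% FBS at 37 °C and 5% CO2. 1 × 10^5 cells were seeded on glass-bottom dishes, and after 24 h they were exposed to the test compound (10 μM in DMEM) for 2 h. Cells were then washed with PBS and imaged in HEPES imaging buffer, pH 7.4. Confocal excitation was 405 nm with 410–550 nm emission. Corrected total cell fluorescence was averaged over at least ten cells.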

[9] = a week in aqueous solution, even in the presence of glutathione; cited from earlier work
[10] = Cyclic voltammetry in acetonitrile; format: physicochemical; settings: 0.10 M TBAP, irreversible reduction peak
[11] = Solubility in water or PBS; format: physicochemical
[12] = system: CHOP; assay: CHOP expression Western blot; format: cell-based; settings: HeLa cells, 10 μM, 24 h
Method in brief: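 HeLa cells were exposed for 24 h to 10 μM test compound or DMSO vehicle. Lysis was in TBS (pH 7.5) with 1% Triton X-100, DNase and protease inhibitors, on ice 30 min. Samples were run on SDS-PAGE and blotted to PVDF. Blocking was 5% BSA/0.1% Tween-20. Anti-CHOP was applied overnight at 4 °C, then HRP secondary 1 h at room temperature. Detection was by ECL, with β-actin as loading control.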

[13] = system: HeLa cells; assay: Thioflavin T; format: cell-based; settings: 10 μM, 30 min post-treatment
Method in brief: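 About 1 × 10^5 HeLa cells were seeded on glass-bottom dishes. After 24 h they were loaded with 5 μM ThT for 2 h, washed, and given fresh medium. Test compound (10 μM) was added in imaging buffer. Confocal images were taken at 0 and 30 min (ex 405 nm, em 410–550 nm). Corrected total cell fluorescence was computed as integrated density minus cell area × mean background.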

[14] = Luminescence lifetime measurements in PBS; format: physicochemical; settings: for luminescence lifetime τN2: nitrogen-saturated PBS (pH 7.4); for luminescence lifetime τ: air-equilibrated PBS, 10 μM
Method in brief: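 Test compound was measured at 10 μM in PBS. Time-resolved photon counts were collected in 40 ns bins and fitted to a standard exponential decay. For deoxygenated samples, nitrogen was bubbled through the PBS solution for 20 min before measurement.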

[15] = system: HeLa cells; assay: MTT cytotoxicity assay in HeLa cells; format: cell-based; settings: 48 h incubation
Method in brief: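 HeLa cells were grown in DMEM with 10% FBS at 37 °C, 5% CO2. Cells were seeded at 4000/well and rested 24 h, then medium was replaced with test-compound dilutions for 48 h. Stocks were in PBS or DMSO. MTT (1 mg/mL in DMEM) was added for 4 h. Formazan was dissolved in 8:1 DMSO/pH 10 glycine buffer and read at 570 nm. Viability was normalised to untreated wells: three independent experiments, six replicates per concentration.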

[16] = Emission spectra and emission quantum yield in PBS; format: physicochemical; settings: PBS pH 7.4, ≤1% DMSO, air-equilibrated; for emission quantum yield Φ: relative to quinine sulfate
Method in brief: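 Spectra were taken in PBS pH 7.4 with ≤1% DMSO. Quantum yield was set relative to quinine sulfate (Φ = 0.52, 0.5 M H2SO4), cross-checked against harmaline (Φ = 0.32, 0.05 M H2SO4). Excitation was 350 nm, keeping absorbance below 0.1. At least five concentrations of sample and standard were measured. Absorbance at 350 nm was plotted against integrated emission.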

[17] = system: HeLa cells; assay: Mitochondria morphology; format: cell-based; settings: 10 μM, up to 30 min
Method in brief: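 HeLa cells were loaded with MitoTracker Red FM and Hoechst 33342 for 30 min, then washed. At the microscope, test compound was added to 10 μM final in HEPES imaging buffer (pH 7.4). Confocal images were taken every 2 min up to 30 min: MitoTracker ex 561/em 630–700 nm, Hoechst ex 405/em 410–550 nm. Individual mitochondria were counted in ImageJ at 0, 14 and 30 min, alongside untreated cells.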

[18] = tail vein injection, 0.2 μmol Re / ~100 μCi 99mTc

Cc1ccc2ccc3ccc(C)nc3c2n1.O=S(=O)([O-])C(F)(F)F.[C-]#[N+]c1ccc(C)cc1.[C-]#[O+].[C-]#[O+].[C-]#[O+].[Re+] [TRIP-1a, fac-[Re(CO)3(dmphen)(ptolICN)]OTf]
emission maximum λ [1]: 505 nm
emission quantum yield Φ [1]: 3.1 ± 0.3%
rhenium content in blood, muscle and bone ([2]; ICP-OES): below detectable levels
heart and lung accumulation [2, 18]: accumulate in the heart and lungs
kidney uptake [2, 18]: large
liver uptake [2, 18]: moderate
spleen uptake [2, 18]: taken up to a much higher extent in this organ compared to TTIP
maximum tolerated dose, no obvious sign of distress [3]: ≥ 40 mg/kg
IC50 [4]: 1.4 ± 0.2 µM
luminescence lifetime τ [5]: 1.1^c μs
effect on tumor growth rate ([6]; 5 mg/kg i.v. twice weekly, 20% DMSO/PBS): no effect on tumor growth rate
effect on tumor growth rate ([6]; 10 mg/kg i.v. twice weekly, 20% DMSO/PBS): no effect on tumor growth rate
effect on tumor growth ([6]; 20 mg/kg i.v. twice weekly, 20% DMSO/PBS): inhibit tumor growth; also recorded: significantly inhibits tumor growth
prolongation of survival relative to the control group ([6]; 20 mg/kg twice weekly): 150%
average tumor volume relative to the vehicle-treated group ([6]; 20 mg/kg, days 10 to 20 after beginning treatment): less than half
side effects / body weight changes ([6]; highest concentrations of TRIP-1a, tumor-bearing NSG mice): minimal body weight changes
local reaction on administration ([6]; i.v. formulation in 20% DMSO/PBS): severe local inflammation
inhibition of protein synthesis (puromycin incorporation) [7]: most efficient inhibition of protein synthesis
intracellular localization pattern [8]: primarily localized around the nucleus in a punctate pattern
degradation in aqueous solution [9]: no measurable degradation
Epc [10]: −1.25 V vs SCE
solubility [11]: up to 2 mM
CHOP expression [12]: induce CHOP expression
increase in ThT fluorescence [13]: ≥ 2 fold
luminescence lifetime τN2 [14]: 3.5 μs

Cc1ccc(N=[C]=[Re+]2(=[C]=O)(=[C]=O)(=[C]=O)[N]3C=CC=c4ccc5c(c43)[N]2C=CC=5)cc1.O=S(=O)([O-])C(F)(F)F [TRIP-2a, fac-[Re(CO)3(phen)(ptolICN)]OTf]
IC50 [15]: 5.8 ± 0.5 µM
emission maximum λ [16]: 512 nm
emission quantum yield Φ [16]: 5.3 ± 0.4%
Epc [10]: −1.18 V vs SCE
luminescence lifetime τ [14]: 1.8 μs
luminescence lifetime τN2 [14]: 10.9 μs

O=S(=O)([O-])C(F)(F)F.[C-]#[N+]c1ccc(C)cc1.[C-]#[O+].[C-]#[O+].[C-]#[O+].[Re+].c1ccc(-c2ccccn2)nc1 [TRIP-3a, fac-[Re(CO)3(bpy)(ptolICN)]OTf]
IC50 [15]: 27.5 ± 0.6 µM
emission maximum λ [16]: 523 nm
emission quantum yield Φ [16]: 6.3 ± 0.2%
change in mitochondrial morphology (mitochondrial fission) [17]: did not give rise to any changes in mitochondrial morphology
inhibition of protein synthesis (puromycin incorporation) [7]: not effective translation inhibitors
Epc [10]: −1.18 V vs SCE
luminescence lifetime τ [14]: 0.7 μs
luminescence lifetime τN2 [14]: 1.0 μs

N.N.[Cl][Pt][Cl] [cisplatin, reference compound]
IC50 [4]: 6.6 ± 0.7 µM

fac-[Re(CO)3(CF3bpy)(ptolICN)]OTf [TRIP-6a]
IC50 [15]: 53 µM and 53.1 µM
emission maximum λ [16]: 584 nm
emission quantum yield Φ [16]: 0.8% and 0.8 ± 0.1%
change in mitochondrial morphology (mitochondrial fission) [17]: did not give rise to any changes in mitochondrial morphology
inhibition of protein synthesis (puromycin incorporation) [7]: not effective translation inhibitors
CHOP expression [12]: except for the least cytotoxic compound TRIP-6a
increase in ThT fluorescence [13]: unable to change the ThT fluorescence levels relative to untreated cells
luminescence lifetime τ [14]: 0.1 μs
luminescence lifetime τN2 [14]: 0.1 μs

fac-[Re(CO)3(dmbpy)(ptolICN)]OTf [TRIP-4a]
IC50 [15]: 7.6 ± 0.3 µM
emission maximum λ [16]: 516 nm
emission quantum yield Φ [16]: 6.7 ± 0.1%
Epc [10]: −1.30 V vs SCE
luminescence lifetime τ [14]: 0.8 μs
luminescence lifetime τN2 [14]: 1.3 μs

fac-[Re(CO)3(dmobpy)(ptolICN)]OTf [TRIP-5a]
IC50 [15]: 8.4 ± 1.9 µM
emission maximum λ [16]: 525 nm
emission quantum yield Φ [16]: 3.9 ± 0.3%
Epc [10]: −1.33 V vs SCE
luminescence lifetime τ [14]: 0.4 μs
luminescence lifetime τN2 [14]: 0.7 μs

fac-[Re(CO)3(tbutylbpy)(ptolICN)]OTf [TRIP-7a]
IC50 [15]: 1.2 ± 0.5 µM
emission maximum λ [16]: 518 nm
emission quantum yield Φ [16]: 7.7 ± 0.2%
inhibition of protein synthesis (puromycin incorporation) [7]: most efficient inhibition of protein synthesis
intracellular localization pattern [8]: distributed evenly throughout the cytoplasm
Epc [10]: −1.30 V vs SCE
CHOP expression [12]: induce CHOP expression
increase in ThT fluorescence [13]: ≥ 2 fold
luminescence lifetime τ [14]: 0.7 μs
luminescence lifetime τN2 [14]: 1.6 μs

From article PMC8114230 (Inorganic chemistry, 2020)
